{
  "source": "ChEMBL document CHEMBL1914346",
  "about": "“Discovery and synthesis of novel substituted benzocoumarins as orally active lipid modulating agents” (Bioorg Med Chem Lett, 2011)",
  "data": [
    {"test_system": "Syrian golden hamster", "test": "Antidyslipidemic activity in high fat diet-fed dyslipidemic syrian golden hamster model assessed as decrease in serum total cholesterol level at 10 mg/kg, po administered once daily for 7 days relative to vehicle treated control", "format": "functional, Mesocricetus auratus", "design": "scale not given: the % may be the effect or the level left", "details": "not given", "how_it_was_run": "(§1)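 Male Golden Syrian hamsters, 12 weeks old, 110 ± 10 g, eight per group, fed high-fat diet plus fructose daily on days 1–10. Oral dosing once daily on days 4–10 in 0.1% gum acacia; HFD-fed vehicle animals served as controls. After the last dose, retro-orbital blood was taken into EDTA and plasma lipids were measured enzymatically on an autoanalyzer. Results are % change versus HFD controls; t-test/ANOVA, p<0.05.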", "units": {"Activity": "%"}, "values": [
      {"compound": "Cc1cc(=O)oc2c3c(ccc12)C(=O)/C(=C/NC1CCCCC1)C=C3C=O", "Activity": 14},
      {"compound": "Cc1cc(=O)oc2c3c(ccc12)C(=O)/C(=C/NCCBr)C=C3C=O", "Activity": 13},
      {"compound": "Cc1cc(=O)oc2c3c(ccc12)C(=O)/C(=C/NCC(C)(C)CO)C=C3C=O", "Activity": 36}
    ]},
    {"test_system": "Syrian golden hamster", "test": "Antidyslipidemic activity in high fat diet-fed dyslipidemic syrian golden hamster model assessed as increase in serum ratio of serum HDL/total cholesterol level at 10 mg/kg, po administered once daily for 7 days relative to vehicle treated control", "format": "functional, Mesocricetus auratus", "details": "not given", "how_it_was_run": "as §1", "units": {"Activity": "%"}, "values": [
      {"compound": "Cc1cc(=O)oc2c3c(ccc12)C(=O)/C(=C/NC1CCCCC1)C=C3C=O", "Activity": 17},
      {"compound": "Cc1cc(=O)oc2c3c(ccc12)C(=O)/C(=C/NCCBr)C=C3C=O", "Activity": 15},
      {"compound": "Cc1cc(=O)oc2c3c(ccc12)C(=O)/C(=C/NCC(C)(C)CO)C=C3C=O", "Activity": 61}
    ]},
    {"test_system": "Syrian golden hamster", "test": "Toxicity in syrian golden hamster", "format": "organism-based, Mesocricetus auratus", "details": "in vivo", "how_it_was_run": "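HFD-fed male Golden Syrian hamsters, eight per group, dosed orally at 10 mg/kg once daily for 7 days in 0.1% gum acacia. Body weight was recorded daily and food intake was monitored, then compared with HFD vehicle controls.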", "values": [
      {"compound": "Cc1cc(=O)oc2c3c(ccc12)C(=O)/C(=C/NC1CCCCC1)C=C3C=O", "Activity": "Non-toxic"},
      {"compound": "Cc1cc(=O)oc2c3c(ccc12)C(=O)/C(=C/NCCBr)C=C3C=O", "Activity": "Non-toxic"},
      {"compound": "Cc1cc(=O)oc2c3c(ccc12)C(=O)/C(=C/NCC(C)(C)CO)C=C3C=O", "Activity": "Non-toxic"}
    ]},
    {"test_system": "not listed separately", "test": "Antioxidant activity assessed as trolox equivalent by TEAC assay", "format": "functional", "details": "not given", "units": {"Activity": "mM"}, "values": [
      {"compound": "Cc1cc(=O)oc2c3c(ccc12)C(=O)/C(=C/NC1CCCCC1)C=C3C=O", "Activity": 0.3},
      {"compound": "Cc1cc(=O)oc2c3c(ccc12)C(=O)/C(=C/NCCBr)C=C3C=O", "Activity": 0.1},
      {"compound": "Cc1cc(=O)oc2c3c(ccc12)C(=O)/C(=C/NCC(C)(C)CO)C=C3C=O", "Activity": 1.9}
    ]},
    {"test_system": "Syrian golden hamster", "test": "Antidyslipidemic activity in high fat diet-fed dyslipidemic syrian golden hamster model assessed as increase in serum HDL level at 10 mg/kg, po administered once daily for 7 days relative to vehicle treated control", "format": "functional, Mesocricetus auratus", "details": "not given", "how_it_was_run": "as §1", "units": {"Activity": "%"}, "values": [
      {"compound": "Cc1cc(=O)oc2c3c(ccc12)C(=O)/C(=C/NC1CCCCC1)C=C3C=O", "Activity": 1},
      {"compound": "Cc1cc(=O)oc2c3c(ccc12)C(=O)/C(=C/NCC(C)(C)CO)C=C3C=O", "Activity": 1}
    ]},
    {"test_system": "Syrian golden hamster", "test": "Antidyslipidemic activity in high fat diet-fed dyslipidemic syrian golden hamster model assessed as decrease in serum triglyceride level at 10 mg/kg, po administered once daily for 7 days relative to vehicle treated control", "format": "functional, Mesocricetus auratus", "design": "scale not given: the % may be the effect or the level left", "details": "not given", "how_it_was_run": "as §1", "units": {"Activity": "%"}, "values": [
      {"compound": "Cc1cc(=O)oc2c3c(ccc12)C(=O)/C(=C/NC1CCCCC1)C=C3C=O", "Activity": 62},
      {"compound": "Cc1cc(=O)oc2c3c(ccc12)C(=O)/C(=C/NCCBr)C=C3C=O", "Activity": 40},
      {"compound": "Cc1cc(=O)oc2c3c(ccc12)C(=O)/C(=C/NCC(C)(C)CO)C=C3C=O", "Activity": 49}
    ]},
    {"test_system": "Syrian golden hamster", "test": "Antidyslipidemic activity in high fat diet-fed dyslipidemic syrian golden hamster model assessed as decrease in serum HDL level at 10 mg/kg, po administered once daily for 7 days relative to vehicle treated control", "format": "functional, Mesocricetus auratus", "design": "scale not given: the % may be the effect or the level left", "details": "not given", "how_it_was_run": "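Male Golden Syrian hamsters (12 weeks, 110 ± 10 g) fed high fat diet with fructose daily days 1–10; dosed orally once daily days 4–10 in 0.1% gum acacia vehicle, eight per group. Blood drawn from retro-orbital plexus into EDTA after last dose; plasma HDL-C by enzymatic auto-analyzer. Reported as % change versus vehicle-treated HFD group; t-test/ANOVA, p < 0.05.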", "units": {"Activity": "%"}, "values": [
      {"compound": "Cc1cc(=O)oc2c3c(ccc12)C(=O)/C(=C/NCCBr)C=C3C=O", "Activity": 1}
    ]},
    {"test_system": "Syrian golden hamster", "test": "Antidyslipidemic activity in high fat diet-fed dyslipidemic syrian golden hamster model assessed as decrease in serum LDL level at 10 mg/kg, po administered once daily for 7 days relative to vehicle treated control", "format": "functional, Mesocricetus auratus", "design": "scale not given: the % may be the effect or the level left", "details": "not given", "how_it_was_run": "as §1", "units": {"Activity": "%"}, "values": [
      {"compound": "Cc1cc(=O)oc2c3c(ccc12)C(=O)/C(=C/NC1CCCCC1)C=C3C=O", "Activity": 10},
      {"compound": "Cc1cc(=O)oc2c3c(ccc12)C(=O)/C(=C/NCCBr)C=C3C=O", "Activity": 10},
      {"compound": "Cc1cc(=O)oc2c3c(ccc12)C(=O)/C(=C/NCC(C)(C)CO)C=C3C=O", "Activity": 36}
    ]}
  ]
}
